Holding throughout (assay type): functional, cell-based
The subject of one assay is MDA-MB-435. Briefly: Cytotoxicity in human MDA-MB-435 cells assessed as reduction in cell viability incubated for 72 hrs by cell-titer-96 aqueous one solution cell proliferation assay. The note with it: MDA-MB-435, 72 h. The method, boiled down:
(§1)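 Cells were seeded and cultured overnight at 37 °C in 5% CO2, then exposed to sample, paclitaxel (positive control) or DMSO vehicle for 72 h. Viability was read by CellTiter 96 AQueous One Solution (MTS) assay, and IC50 was calculated relative to the vehicle control.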

The test system of the next assay is MDA-MB-231. The assay is described as follows: Cytotoxicity in human MDA-MB-231 cells assessed as reduction in cell viability incubated for 72 hrs by cell-titer-96 aqueous one solution cell proliferation assay. The conditions noted are these: MDA-MB-231, 72 h. The method, boiled down: as §1
The test system of another assay is OVCAR-3. Briefly: Cytotoxicity in human OVCAR3 cells assessed as reduction in cell viability incubated for 72 hrs by cell-titer-96 aqueous one solution cell proliferation assay. The note with it: OVCAR-3, 72 h. The method, boiled down: as §1

SMILES strings stand for the structures.

On to `CCCC[C@H]1CCCC[C@H](C)[C@@H](OC(C)=O)c2cc(O)c(c(O)c2)[C@@H](CCCC)CCCC[C@H](C)[C@@H](OC(C)=O)c2cc(O)c1c(O)c2`, for which the results for the IC50 in the assay with MDA-MB-435, in the assay on MDA-MB-231 and in the assay with OVCAR-3 were 12000 nM, 13000 nM and 10000 nM, respectively.

`C[C@H]1CCCC[C@H](CCCC(Cl)Cl)c2c(O)cc(cc2O)[C@H](OC(N)=O)[C@@H](C)CCCC[C@H](CCCC(Cl)Cl)c2c(O)cc(cc2O)[C@@H]1OC(N)=O`: the concentration for half-maximal inhibition (IC50) with MDA-MB-435 is 2400 nM; with MDA-MB-231, 1000 nM; in the assay with OVCAR-3, 4300 nM.

As for `C[C@@H]1CCCCC[C@H](CCCCO)c2c(O)cc(cc2O)[C@H](C)CCCCC[C@H](CCCCO)c2c(O)cc1cc2O`, the figures for the IC50 in the assay on MDA-MB-435, in the assay on MDA-MB-231 and in the assay on OVCAR-3 were 900 nM, 1000 nM and 2000 nM, respectively.

Take `C[C@H]1CCCC[C@H](CCCC(Cl)Cl)c2c(O)cc(cc2O)[C@H](OC(N)=O)[C@@H](C)CCCC[C@H](CCCC(Cl)Cl)c2c(O)cc(cc2O)[C@@H]1O`: the 50% inhibitory concentration (IC50) is 3200 nM in the assay with MDA-MB-435, 1200 nM in the assay with MDA-MB-231 and 4200 nM in the assay on OVCAR-3.

Regarding `CCCC[C@H]1CCCCC[C@@H](C)c2cc(O)c(c(O)c2)[C@@H](CCCCO)CCCCC[C@@H](C)c2cc(O)c1c(O)c2`, the 50% inhibitory concentration (IC50) with MDA-MB-435 came to 1600 nM; with MDA-MB-231 it was 1400 nM; in the assay with OVCAR-3, 1400 nM.

Consider `CCCC[C@H]1CCCCC[C@@H](C)c2cc(O)c(c(O)c2)[C@@H](CCCC)CCCCC[C@@H](C)c2cc(O)c1c(O)c2`, for which the 50% inhibitory concentration (IC50) in the assay with MDA-MB-435 was 9800 nM; in the assay on MDA-MB-231, 6200 nM; in the assay with OVCAR-3 it was 5100 nM.

A word on the IC50: it is the concentration needed to halve the response being measured.

The values are drawn from ChEMBL document CHEMBL4229323, “Merocyclophanes C and D from the Cultured Freshwater Cyanobacterium Nostoc sp. (UIC 10110)” (J Nat Prod, 2017).
